Reference: ChEMBL document CHEMBL2385015, “Alkaloids and polyketides from Penicillium citrinum, an endophyte isolated from the Moroccan plant Ceratonia siliqua” (J Nat Prod, 2013)
Calls of active or inactive are those of the source. The rule behind the calls is not given here.

Key:
[1] = system: Escherichia coli; assay: Antibacterial activity against Escherichia coli ATCC 25922 at 64 ug/mL by broth microdilution method; type: functional, organism-based
[2] = system: Streptococcus pneumoniae; assay: Antibacterial activity against Streptococcus pneumoniae ATCC 49619 at 64 ug/mL by broth microdilution method; type: functional, organism-based
[3] = system: Staphylococcus aureus; assay: Antibacterial activity against Staphylococcus aureus ATCC 29213 at 64 ug/mL by broth microdilution method; type: functional, organism-based
[4] = system: L5178Y; assay: Cytotoxicity against mouse L5178Y cells by MTT assay; type: functional, cell-based
How it was run: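 Growth of L5178Y mouse lymphoma cells measured by MTT (microculture tetrazolium) assay relative to untreated controls. Medium with 0.1% EGMME–DMSO served as negative control and the depsipeptide kahalalide F as positive control.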

SMILES: COc1cc(O)c(C)c2c1[C@@H](c1ccc3n1C(=O)c1c-3[nH]c3ccccc3c1=O)O[C@@H](C)C2 [CITRIQUINOCHROMAN]
- Activity [1]: inactive
- Activity [2]: inactive
- Activity [3]: inactive
- IC50 [4]: 6.1 µM

SMILES: C[C@@H]1C[C@@](C)(O)Cc2ccc(CO)c(/C=C/C=C/C(=O)O)c21
- Activity [1]: inactive
- Activity [2]: inactive
- Activity [3]: inactive
- IC50 [4]: > 10 µM

SMILES: COc1cc(O)c(C)c2cc(C)ncc12
- Activity [1]: inactive
- Activity [2]: inactive
- Activity [3]: inactive
- IC50 [4]: > 10 µM

SMILES: O=C1c2c([nH]c3ccccc3c2=O)C2CCCN12 (centres undefined)
- Activity [1]: inactive
- Activity [2]: inactive
- Activity [3]: inactive
- IC50 [4]: > 10 µM

SMILES: CC(=O)c1c(CC(=O)O)cc(O)c(C)c1O
- Activity [1]: inactive
- Activity [2]: inactive
- Activity [3]: inactive
- IC50 [4]: > 10 µM

SMILES: CC1=C[C@H](O)[C@H]2C[C@@H](CO)C[C@@H](C)[C@@H]2[C@H]1/C=C/C=C/C(=O)O
- Activity [1]: inactive
- Activity [2]: inactive
- Activity [3]: inactive
- IC50 [4]: > 10 µM
